Experimental data pooled from the literature.
Target: Receptor-type tyrosine-protein kinase FLT3 (FLT3, Homo sapiens, UniProt P36888)
Sequence (P36888 27-993, as in one of the studies): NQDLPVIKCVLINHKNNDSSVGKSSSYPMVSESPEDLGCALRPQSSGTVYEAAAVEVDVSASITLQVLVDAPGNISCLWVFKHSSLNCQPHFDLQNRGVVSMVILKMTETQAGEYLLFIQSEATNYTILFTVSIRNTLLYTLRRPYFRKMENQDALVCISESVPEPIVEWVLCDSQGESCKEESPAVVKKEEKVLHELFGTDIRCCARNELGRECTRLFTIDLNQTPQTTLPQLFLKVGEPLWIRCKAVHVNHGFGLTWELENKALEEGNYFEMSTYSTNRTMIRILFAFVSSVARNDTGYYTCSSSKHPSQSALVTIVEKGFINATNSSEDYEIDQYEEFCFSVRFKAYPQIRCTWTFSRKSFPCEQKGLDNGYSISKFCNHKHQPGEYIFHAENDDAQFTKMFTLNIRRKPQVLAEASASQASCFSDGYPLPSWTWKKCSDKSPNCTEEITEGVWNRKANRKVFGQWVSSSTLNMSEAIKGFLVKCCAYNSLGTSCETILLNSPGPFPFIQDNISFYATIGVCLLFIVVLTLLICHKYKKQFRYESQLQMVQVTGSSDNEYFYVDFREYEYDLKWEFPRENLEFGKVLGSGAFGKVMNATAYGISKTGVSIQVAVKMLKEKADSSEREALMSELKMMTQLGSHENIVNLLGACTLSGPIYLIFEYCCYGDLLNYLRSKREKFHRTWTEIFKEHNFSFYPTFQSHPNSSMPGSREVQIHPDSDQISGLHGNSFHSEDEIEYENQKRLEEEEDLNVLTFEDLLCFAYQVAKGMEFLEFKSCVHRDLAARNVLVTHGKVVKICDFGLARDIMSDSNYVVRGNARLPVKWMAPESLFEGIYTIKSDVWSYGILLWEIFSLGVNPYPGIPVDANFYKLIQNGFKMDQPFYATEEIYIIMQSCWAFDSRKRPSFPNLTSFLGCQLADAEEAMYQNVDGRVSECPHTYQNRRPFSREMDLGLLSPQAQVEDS

With COc1ccc2c(Oc3ccc4c(C(=O)Nc5ccccc5N)cccc4c3)ccnc2c1 the IC50 was greater than 500 nM (enzyme activity, inhibitor).
For CN(C)c1ccc(C=C2C(=O)Nc3ccccc32)cc1, the IC50 was 70 nM (enzyme activity, inhibitor, radiometric).
For Cc1cc(Nc2cc3ncccc3c(N[C@@H]3C[C@H]4CC[C@@H](C3)N4CCC#N)n2)n[nH]1, the IC50 was 2000 nM (target engagement in cells, inhibitor, BRET).
For C[C@H](c1ccnc(Nc2nc3ccc(-c4cc(N(C)C)ncn4)cc3[nH]2)c1)N1CCN(C(=O)CC(F)(F)F)CC1, the EC50 was 22000 nM (target engagement in cells, BRET).
With C[C@H](Nc1ccnc(Nc2cccc(-c3cccnc3)c2)n1)C(=O)O the IC50 was greater than 23000 nM (enzyme activity, inhibitor).
With CN(C)c1ncnc(-c2ccc3nc(Nc4cc(CN5CCN(C(=O)CC(F)(F)F)CC5)ccn4)[nH]c3c2)c1Cl the EC50 was greater than 50000 nM (target engagement in cells, BRET).
c1cc(Nc2nccc(NC3CCCCC3)n2)cc(-c2ncco2)c1 has an IC50 of 336 nM (enzyme activity, inhibitor).
The IC50 of Cc1cc(Nc2cc(CN3CCOCC3)c3nc(C)c(Cc4ccc(Cl)cc4F)n3n2)n[nH]1 is reported as 4 nM (enzyme activity, inhibitor, TR-FRET).
For CCCNc1ccnc(Nc2cccc(-c3cccnc3)c2)n1, the IC50 was less than 6 nM (enzyme activity, inhibitor).
Cc1ccc(C(=O)Nc2ccc(Oc3cc4cnn(C)c4cc3-c3cn[nH]c3)c(F)c2)c(=O)n1-c1ccc(F)cc1 gave an IC50 of 7 nM (cell growth or viability, ATP luminescence).
